Assays:
Rattus norvegicus [1] = experiment: Anti-benign prostatic hyperplasia activity in Wistar rat assessed as reduction of epididymis weight gain at 1 mg/kg, po qd for 14 days measured on day 15; format: functional; parameters: scale not given: the % may be the effect or the level left
Outline: (§1)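 Mature male Wistar rats, acclimatised one month, dosed orally once daily for 14 days with suspension in 0.50% carboxymethylcellulose at 5 ml/kg; vehicle controls; 5 rats/group. Killed under ether on day 15, 24 h after last dose; organs dissected free of fat and connective tissue, weighed, expressed per 100 g body weight. Mean ± SEM; one-way ANOVA with Dunnett's test.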

[2] = target: T1, 3-oxo-5-alpha-steroid 4-dehydrogenase 2 (Homo sapiens, UniProt P31213); experiment: Inhibition of human type-2 5-alpha reductase expressed in HEK293 cells using [3H]-androstenedione as substrate after 30 mins by HPLC analysis; format: cell-based
T1 sequence (P31213 whole entry): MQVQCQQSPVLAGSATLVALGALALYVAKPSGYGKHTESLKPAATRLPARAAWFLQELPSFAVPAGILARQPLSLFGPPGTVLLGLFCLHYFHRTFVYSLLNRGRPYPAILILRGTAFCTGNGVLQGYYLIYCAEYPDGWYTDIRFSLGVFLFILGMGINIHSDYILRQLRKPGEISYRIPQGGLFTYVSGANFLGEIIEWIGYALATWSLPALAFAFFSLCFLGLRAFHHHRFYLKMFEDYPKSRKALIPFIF
Outline: (§2)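 Lysates of 80% confluent HEK293 cells stably expressing human type I or type II cDNA (pRcCMV), sonicated in 300 mM saccharose, 5 mM Tris-HCl, 0.1 mM EDTA. Final 500 nM androstenedione with [3H]androstenedione, NADPH-regenerating system (0.55 mM NADP, 5 mM glucose-6-phosphate, G6PDH), 2% DMSO; 30 min, 37 °C. Ether-extracted; conversion quantified by radio-HPLC on C8.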

[3] = target: T2, 3-oxo-5-alpha-steroid 4-dehydrogenase 2 (Homo sapiens) (UniProt P31213); experiment: Inhibition of human type-2 5-alpha reductase expressed in HEK293 cells using [3H]-androstenedione as substrate at 10 uM after 30 mins by HPLC analysis; format: cell-based; outline: as §2
T2 sequence (whole entry): T1 sequence (P31213 whole entry)

Rattus norvegicus [4] = experiment: Anti-benign prostatic hyperplasia activity in Wistar rat assessed as reduction of adrenal weight gain per 100 gram of body weight at 1 mg/kg, po qd for 14 days measured on day 15; format: functional; outline: as §1
Rattus norvegicus [5] = experiment: Anti-benign prostatic hyperplasia activity in Wistar rat assessed as reduction of vas deferens weight gain at 1 mg/kg, po qd for 14 days measured on day 15; format: functional; parameters: scale not given: the % may be the effect or the level left; outline: as §1
Rattus norvegicus [6] = experiment: Anti-benign prostatic hyperplasia activity in Wistar rat assessed as reduction of testis weight gain per 100 gram of body weight at 1 mg/kg, po qd for 14 days measured on day 15; format: functional; outline: as §1
[7] = target: T2, 3-oxo-5-alpha-steroid 4-dehydrogenase 2 (Homo sapiens); experiment: Inhibition of human type-2 5-alpha reductase expressed in HEK293 cells using [3H]-androstenedione as substrate at 2 uM after 30 mins by HPLC analysis; format: cell-based; outline: as §2
Rattus norvegicus [8] = experiment: Anti-benign prostatic hyperplasia activity in Wistar rat assessed as reduction of dorsal prostate weight gain at 1 mg/kg, po qd for 14 days measured on day 15; format: functional, Prostate gland; parameters: scale not given: the % may be the effect or the level left; outline: as §1
Rattus norvegicus [9] = experiment: Anti-benign prostatic hyperplasia activity in Wistar rat assessed as reduction of seminal vesicle weight gain per 100 gram of body weight at 1 mg/kg, po qd for 14 days measured on day 15; format: functional; outline: as §1
Rattus norvegicus [10] = experiment: Toxicity in Wistar rat assessed as mortality at 1 mg/kg, po qd for 14 days measured on day 15; format: organism-based; parameters: dose 1 mg/kg, route oral; conditions: in vivo, 336 h
Outline: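 Mature male Wistar rats, acclimatised one month, dosing begun after 9 weeks. Compound suspended in 0.50% carboxymethylcellulose sodium and given orally at 5 ml/kg once daily for 14 days. Vehicle-only control group, 5 animals per group. Mortality recorded over treatment. Rats weighed and killed under ether anaesthesia on day 15, 24 h after the last dose.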

Rattus norvegicus [11] = experiment: Anti-benign prostatic hyperplasia activity in Wistar rat assessed as reduction of body weight gain at 1 mg/kg, po qd for 14 days measured on day 15; format: functional; parameters: scale not given: the % may be the effect or the level left; outline: as §1
Rattus norvegicus [12] = experiment: Anti-benign prostatic hyperplasia activity in Wistar rat assessed as reduction of ventral prostate weight gain at 1 mg/kg, po qd for 14 days measured on day 15; format: functional, Prostate gland; parameters: scale not given: the % may be the effect or the level left; outline: as §1
[13] = target: T3, 3-oxo-5-alpha-steroid 4-dehydrogenase 1 (Homo sapiens) (UniProt P18405); experiment: Inhibition of human type-1 5-alpha reductase expressed in HEK293 cells using [3H]-androstenedione as substrate at 10 uM after 30 mins by HPLC analysis; format: cell-based; outline: as §2
T3 sequence (whole entry): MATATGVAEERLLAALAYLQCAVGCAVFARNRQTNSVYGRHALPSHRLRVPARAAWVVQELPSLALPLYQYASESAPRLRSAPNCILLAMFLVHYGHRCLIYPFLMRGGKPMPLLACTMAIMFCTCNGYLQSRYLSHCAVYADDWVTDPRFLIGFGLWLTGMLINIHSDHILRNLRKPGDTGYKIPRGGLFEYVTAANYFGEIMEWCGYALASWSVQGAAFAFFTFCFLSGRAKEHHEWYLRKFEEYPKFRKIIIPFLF

Rattus norvegicus [14] = experiment: Anti-benign prostatic hyperplasia activity in Wistar rat assessed as reduction of liver weight gain per 100 gram of body weight at 1 mg/kg, po qd for 14 days measured on day 15; format: functional; outline: as §1
[15] = target: T3, 3-oxo-5-alpha-steroid 4-dehydrogenase 1 (Homo sapiens); experiment: Inhibition of human type-1 5-alpha reductase expressed in HEK293 cells using [3H]-androstenedione as substrate at 2 uM after 30 mins by HPLC analysis; format: cell-based; outline: as §2

Structure (SMILES) | Activity (Rattus norvegicus [1]) | IC50 [2] | inhibition [3] | Activity (Rattus norvegicus [4]) | Activity (Rattus norvegicus [5]) | Activity (Rattus norvegicus [6]) | inhibition [7] | Activity (Rattus norvegicus [8]) | Activity (Rattus norvegicus [9]) | Activity (Rattus norvegicus [10]) | Activity (Rattus norvegicus [11]) | Activity (Rattus norvegicus [12]) | inhibition [13] | Activity (Rattus norvegicus [14]) | inhibition [15]
C[C@]12CC[C@H]3[C@@H](CC=C4C=C(C(=O)O)CC[C@@H]43)[C@@H]1CCC2=O | 29.88% | 213 nM | 100% | 15.019 mg | 34.8% | 926.533 mg | 89.5% | 15.62% | 167.37 mg | Non-toxic | 22.992% | 22.56% | 82.1% | 3.078 g | 
CC(C)(C)NC(=O)[C@H]1CC[C@H]2[C@@H]3CC[C@H]4NC(=O)C=C[C@]4(C)[C@H]3CC[C@]12C [FINASTERIDE] | 14.4% | 30.3 nM |  | 16.575 mg | 14.45% | 1058.022 mg |  | 45.32% | 105.51 mg | Non-toxic | 8.032% | 44.76% |  | 3.5097 g | 
CN1C(=O)CC[C@H]2[C@@H]3CC=C4C=C(C#N)CC[C@]4(C)[C@H]3CC[C@@]21C | 10.11% |  | 13.5% | 21.311 mg | 14.58% | 932.988 mg |  | -8.07% | 223.05 mg | Non-toxic | 6.767% | 6.72% | 93% | 4.861 g | 64%
C=CCN1C(=O)CC[C@H]2[C@@H]3CC=C4C=C(C(=O)O)CC[C@]4(C)[C@H]3CC[C@@]21C | 24.75% | 72.8 nM | 100% | 17.967 mg | 27.89% | 1094.935 mg | 99.7% | 31.25% | 149.399 mg | Non-toxic | 7.518% | 35.34% | 0.4% | 3.168 g | 
CC(=O)N1C(=O)CC[C@H]2[C@@H]3CC=C4C=C(C#N)CC[C@]4(C)[C@H]3CC[C@@]21C |  |  | 23.2% |  |  |  |  |  |  |  |  |  | 2.2% |  | 
CN1C(=O)CC[C@H]2[C@@H]3CC=C4C=C(C(=O)O)CC[C@]4(C)[C@H]3CC[C@@]21C | 31.75% | 54.1 nM | 100% | 12.464 mg | 29.36% | 956.392 mg | 99% | 39.96% | 126.262 mg | Non-toxic | 6.517% | 39.5% | 18.9% | 3.224 g | 
C[C@]12CCC(C#N)=CC1=CC[C@@H]1[C@@H]2CC[C@]2(C)NC(=O)CC[C@@H]12 |  |  | 9.9% |  |  |  |  |  |  |  |  |  | 27.6% |  | 
CCN1C(=O)CC[C@H]2[C@@H]3CC=C4C=C(C(=O)O)CC[C@]4(C)[C@H]3CC[C@@]21C | 17.25% | 22.1 nM | 100% | 15.574 mg | 19.32% | 1128.214 mg | 100% | 28.37% | 151.015 mg | Non-toxic | 5.409% | 39.35% | 32.3% | 2.91 g | 
C[C@]12CC[C@H]3[C@@H](CC=C4C=C(C#N)CC[C@@H]43)[C@@H]1CCC2=O |  |  | 1.2% |  |  |  |  |  |  |  |  |  | 0% |  | 
C[C@]12CCC(C(=O)O)=CC1=CC[C@@H]1[C@@H]2CC[C@]2(C)NC(=O)CC[C@@H]12 | 13.98% |  | 62.9% | 13.973 mg | 26.33% | 993.729 mg |  | 46.5% | 186.102 mg | Non-toxic | 8.323% | 27.33% | 0% | 2.713 g | 
C[C@]12CCC(C#N)=CC1=CC[C@@H]1[C@@H]2CC[C@@]2(C)[C@H]1CCC(=O)N2Cc1ccccc1 |  |  | 34.7% |  |  |  |  |  |  |  |  |  | 0% |  | 
CCN1C(=O)CC[C@H]2[C@@H]3CC=C4C=C(C#N)CC[C@]4(C)[C@H]3CC[C@@]21C |  |  | 48.9% |  |  |  |  |  |  |  |  |  | 56.1% |  | 
C=CCN1C(=O)CC[C@H]2[C@@H]3CC=C4C=C(C#N)CC[C@]4(C)[C@H]3CC[C@@]21C |  |  | 3.3% |  |  |  |  |  |  |  |  |  | 20.8% |  | 
C[C@]12CCC(C#N)=CC1=CC[C@@H]1[C@@H]2CC[C@@]2(C)[C@H]1CCC(=O)N2CCC#N |  |  | 9.9% |  |  |  |  |  |  |  |  |  | 0% |  | 
C[C@]12CCC(Br)=CC1=CC[C@@H]1[C@@H]2CC[C@]2(C)NC(=O)CC[C@@H]12 |  |  | 45.6% |  |  |  |  |  |  |  |  |  | 34.5% |  | 
C[C@]12CCC(C#N)=CC1=CC[C@@H]1[C@@H]2CC[C@@]2(C)[C@H]1CCC(=O)N2C(=O)c1ccccc1 |  |  | 11.4% |  |  |  |  |  |  |  |  |  | 0% |  | 
CCOC(=O)CCN1C(=O)CC[C@H]2[C@@H]3CC=C4C=C(C(=O)O)CC[C@]4(C)[C@H]3CC[C@@]21C | 25.41% | 26.5 nM | 100% | 17.522 mg | 37.55% | 1075.498 mg | 100% | 28.75% | 136.605 mg | Non-toxic | 15.618% | 33.86% | 8.5% | 3.542 g | 
